In ChEMBL document CHEMBL1649090, “Discovery of (7R)-14-cyclohexyl-7-{[2-(dimethylamino)ethyl](methyl) amino}-7,8-dihydro-6H-indolo[1,2-e][1,5]benzoxazocine-11-carboxylic acid (MK-3281), a potent and orally bioavailable finger-loop inhibitor of the hepatitis C virus NS5B polymerase” (J Med Chem, 2011):
pEC50, pIC50: −log10 of the molar value. The source made the active and inactive calls. The calls are words filed in the database; no cut-off is given here.

Key:
Hepatitis C virus [1] = experiment: Antiviral activity against HCV1b BK; type: functional, organism-based, Hepacivirus hominis; details: genotype 1b BK
[2] = Clearance in Sprague-Dawley rat at 3 mg/kg, iv and 3 mg/kg, po; type: ADME, organism-based; details: in vivo
In short: (§1)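 Single-dose PK of the bis-HCl salt, n = 3 per species (dog po n = 2). Intravenous doses: rat 3, dog 1, rhesus 2 mg/kg, in DMSO/PEG400/water 20%/60%/20%. Oral doses: rat 3, dog 2, rhesus 4 mg/kg, in PEG400 for rat and dog and PEG400/water 70%/30% for rhesus.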

[3] = AUC in Sprague-Dawley rat at 3 mg/kg, po; type: ADME, organism-based; design: dose 3 mg/kg, route oral; details: plasma
In short: (§2)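 Single-dose rat PK with the compound given as its TFA salt to Sprague-Dawley rats (n = 3) in DMSO/PEG400/water 20%/60%/20%. Dosing was 3 mg/kg iv and 3 mg/kg po.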

[4] = Oral bioavailability in rhesus monkey at 4 mg/kg; type: ADME, organism-based, Macaca mulatta; details: in vivo; in short: as §1
[5] = target: Protein kinase C alpha type (Homo sapiens, UniProt P17252); experiment: Inhibition of PKCalpha
[6] = target: DNA polymerase beta (Homo sapiens) (UniProt P06746); experiment: Inhibition of human DNA polymerase beta up to 50 uM
[7] = Plasma protein binding in monkey; type: ADME, cell-free, Macaca mulatta; details: rhesus monkey, read-out: PPB (converted)
[8] = Oral bioavailability in Sprague-Dawley rat at 3 mg/kg; type: ADME, organism-based; details: in vivo; in short: as §2
[9] = Intrinsic clearance in dog liver microsomes assessed per mg of protein presence of UDPGA; type: ADME, Canis lupus familiaris, Microsome
[10] = Clearance in rhesus monkey at 2 mg/kg, iv and 4 mg/kg, po; type: ADME, organism-based, Macaca mulatta; details: in vivo; in short: as §1
[11] = Intrinsic clearance in dog liver microsomes assessed per mg of protein; type: ADME, Canis lupus familiaris, Microsome
[12] = Ratio of drug level in liver to plasma in Sprague-Dawley rat liver at 3 mg/kg, po after 6 hrs; type: ADME, organism-based; design: dose 3 mg/kg, route oral
In short: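 Sprague-Dawley rats (n = 3) received the compound as its TFA salt in DMSO/PEG400/water 20%/60%/20%, as a single iv dose of 3 mg/kg or a single oral dose of 3 mg/kg. Liver tissue and plasma concentrations were measured 6 h after the oral dose.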

[13] = Cmax in rhesus monkey at 2 mg/kg, iv and 4 mg/kg, po; type: ADME, organism-based, Macaca mulatta; details: in vivo; in short: as §1
[14] = Clearance in dog at 1 mg/kg, iv and 2 mg/kg, po; type: ADME, organism-based, Canis lupus familiaris; details: in vivo; in short: as §1
[15] = Plasma concentration in SCID mouse at 50 mg/kg, ip bid for 5 days measured 12 hrs after last post dose; type: ADME, organism-based; design: dose 50 mg/kg, route intraperitoneal
In short: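 SCID mice (n = 3) were given 50 mg/kg by intraperitoneal injection twice daily for five consecutive days. Plasma compound level was measured 12 h after the last dose.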

Hepatitis C virus [16] = experiment: Antiviral activity against HCV1b infected in humanized uPA+/+-SCID mouse assessed as reduction of plasma viral RNA level at 50 mg/kg, ip bid for 4 days; type: functional, Hepacivirus hominis; details: route intraperitoneal
In short: (§3)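 Three chimeric uPA+/+-SCID mice with human hepatocytes, infected with genotype 1b HCV, received the dose intraperitoneally twice daily for 4 days in PEG400/water 30%/70%. Three vehicle-only mice were dosed for four days as controls. Plasma HCV RNA change is reported per animal and as mean, in log10 (lower limit 315 IU/mL). Follow-up ran to day 21. Plasma trough drug was measured 12 h after the last dose.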

[17] = Volume of distribution at steady state in rhesus monkey at 2 mg/kg, iv and 4 mg/kg, po; type: ADME, organism-based, Macaca mulatta; details: in vivo, read-out: Vdss
In short: (§4)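 Single iv and single oral doses, given as the bis-HCl salt, in rat, dog and rhesus, n = 3 per species (dog oral n = 2). The iv vehicle was DMSO/PEG400/water 20%/60%/20%. Oral vehicle was PEG400 for rat and dog and PEG400/water 70%/30% for rhesus. Values are mean ± SD.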

[18] = Cmax in Sprague-Dawley rat at 3 mg/kg, iv and 3 mg/kg, po; type: ADME, organism-based; details: in vivo; in short: as §1
[19] = Intrinsic clearance in rat liver microsomes assessed per mg of protein; type: ADME, Microsome
[20] = Intrinsic clearance in human liver microsomes assessed per mg of protein; type: ADME, Microsome
[21] = Terminal half life in rhesus monkey at 2 mg/kg, iv and 4 mg/kg, po; type: ADME, organism-based, Macaca mulatta; details: in vivo; in short: as §4
[22] = Intrinsic clearance in rat liver microsomes assessed per mg of protein in presence of UDPGA; type: ADME, Microsome
[23] = Plasma concentration in HCV1b infected humanized uPA+/+-SCID mouse at 50 mg/kg, ip bid for 4 days measured 12 hrs after last post dose; type: ADME, organism-based; design: dose 50 mg/kg, route intraperitoneal
In short: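 Three humanized uPA+/+-SCID mice infected with genotype 1b HCV received 10 or 50 mg/kg ip twice daily for 4 days, in PEG400/water 30%/70%. Trough plasma concentration was taken 12 h after the last dose.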

[24] = AUC in rhesus monkey at 4 mg/kg, po; type: ADME, organism-based, Macaca mulatta; design: dose 4 mg/kg, route oral; details: plasma; in short: as §1
Hepatitis C virus [25] = experiment: Antiviral activity against HCV1b infected in human Huh-7 cells assessed as inhibition of viral RNA replication after 96 hrs by ELISA assay in presence of 50% normal human serum; type: functional, organism-based, Hepacivirus hominis; details: genotype 1b, Huh-7, 96 h
[26] = target: Macrophage metalloelastase (Homo sapiens, UniProt P39900); experiment: Inhibition of MMP12
Chain of Macrophage metalloelastase (P39900 whole entry): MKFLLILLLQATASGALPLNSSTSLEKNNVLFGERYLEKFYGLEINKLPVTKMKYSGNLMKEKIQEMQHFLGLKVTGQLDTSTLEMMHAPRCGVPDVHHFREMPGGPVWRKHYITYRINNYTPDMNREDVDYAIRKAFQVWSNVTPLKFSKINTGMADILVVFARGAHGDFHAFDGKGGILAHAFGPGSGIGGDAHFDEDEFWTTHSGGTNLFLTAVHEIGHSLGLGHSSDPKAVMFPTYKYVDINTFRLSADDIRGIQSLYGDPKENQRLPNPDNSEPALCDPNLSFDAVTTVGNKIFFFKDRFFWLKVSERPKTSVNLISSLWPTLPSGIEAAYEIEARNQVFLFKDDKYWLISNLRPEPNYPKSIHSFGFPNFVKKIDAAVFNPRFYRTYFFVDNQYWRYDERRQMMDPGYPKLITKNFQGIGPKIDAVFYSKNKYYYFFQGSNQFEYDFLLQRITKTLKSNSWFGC

Cytochrome P450 2D6 = Cytochrome P450 2D6 (Homo sapiens, UniProt P10635); experiment: Inhibition of CYP2D6 up to 50 uM; type: ADME
Chain of Cytochrome P450 2D6 (P10635 whole entry): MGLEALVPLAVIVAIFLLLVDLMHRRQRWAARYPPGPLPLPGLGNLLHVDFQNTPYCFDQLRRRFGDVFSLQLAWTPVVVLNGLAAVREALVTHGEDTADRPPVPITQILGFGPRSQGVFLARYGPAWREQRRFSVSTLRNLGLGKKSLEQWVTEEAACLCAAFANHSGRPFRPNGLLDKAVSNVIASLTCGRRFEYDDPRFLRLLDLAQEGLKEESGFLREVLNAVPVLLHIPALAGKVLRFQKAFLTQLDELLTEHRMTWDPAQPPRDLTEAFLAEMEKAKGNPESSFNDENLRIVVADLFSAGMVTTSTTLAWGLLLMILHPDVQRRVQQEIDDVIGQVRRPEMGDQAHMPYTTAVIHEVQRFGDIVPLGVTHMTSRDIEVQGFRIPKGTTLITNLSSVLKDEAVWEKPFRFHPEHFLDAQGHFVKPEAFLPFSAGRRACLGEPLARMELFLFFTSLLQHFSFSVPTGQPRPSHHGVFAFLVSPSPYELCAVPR

[27] = target: T1, Nuclear receptor subfamily 1 group I member 2 (Homo sapiens, UniProt O75469); experiment: Inhibition of PXR activation up to 50 uM
T1 sequence (O75469 whole entry): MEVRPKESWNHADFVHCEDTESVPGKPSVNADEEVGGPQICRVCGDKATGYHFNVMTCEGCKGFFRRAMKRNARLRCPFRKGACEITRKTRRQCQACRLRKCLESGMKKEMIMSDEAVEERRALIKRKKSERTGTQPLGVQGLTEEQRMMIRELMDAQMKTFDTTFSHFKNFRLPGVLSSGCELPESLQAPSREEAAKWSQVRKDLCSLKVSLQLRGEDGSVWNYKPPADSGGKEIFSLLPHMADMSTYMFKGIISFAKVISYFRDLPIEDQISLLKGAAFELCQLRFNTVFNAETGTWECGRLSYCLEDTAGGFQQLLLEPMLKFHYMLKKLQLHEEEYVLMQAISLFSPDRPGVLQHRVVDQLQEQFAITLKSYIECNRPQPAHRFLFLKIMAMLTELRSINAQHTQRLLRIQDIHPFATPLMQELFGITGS

Hepatitis C virus [28] = experiment: Antiviral activity against HCV1b infected in humanized uPA+/+-SCID mouse assessed as reduction of viremia at 50 mg/kg, ip bid for 4 days; type: functional, Hepacivirus hominis; details: route intraperitoneal; in short: as §3
[29] = Plasma protein binding in human; type: ADME, cell-free; details: read-out: PPB (converted)
Cytochrome P450 2C9 = Cytochrome P450 2C9 (Homo sapiens, UniProt P11712); experiment: Inhibition of CYP2C9 up to 50 uM; type: ADME
Chain of Cytochrome P450 2C9 (P11712 whole entry): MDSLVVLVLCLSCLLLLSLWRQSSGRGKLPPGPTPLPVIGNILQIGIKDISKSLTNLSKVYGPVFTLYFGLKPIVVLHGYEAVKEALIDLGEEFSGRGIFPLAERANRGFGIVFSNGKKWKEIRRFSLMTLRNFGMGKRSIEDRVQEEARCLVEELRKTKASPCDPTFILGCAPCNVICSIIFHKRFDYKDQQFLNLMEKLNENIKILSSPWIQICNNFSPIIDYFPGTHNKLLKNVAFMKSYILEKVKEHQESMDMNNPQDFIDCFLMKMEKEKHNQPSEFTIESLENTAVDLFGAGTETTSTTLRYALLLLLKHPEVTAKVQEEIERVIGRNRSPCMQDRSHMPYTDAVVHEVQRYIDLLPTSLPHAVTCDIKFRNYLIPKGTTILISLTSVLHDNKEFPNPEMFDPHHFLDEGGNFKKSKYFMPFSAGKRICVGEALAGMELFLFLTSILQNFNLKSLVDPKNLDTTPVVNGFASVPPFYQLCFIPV

[30] = Plasma protein binding in dog; type: ADME, cell-free, Canis lupus familiaris; details: read-out: PPB (converted)
Hepatitis C virus [31] = experiment: Antiviral activity against HCV1b infected in humanized uPA+/+-SCID mouse assessed as reduction of plasma viral RNA level at 10 mg/kg, ip bid for 4 days; type: functional, Hepacivirus hominis; details: route intraperitoneal
In short: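 Chimeric uPA+/+-SCID mice with human hepatocytes, infected with genotype 1b HCV, were dosed twice daily. The drop in plasma HCV RNA is given as mean log10. Plasma drug concentration was measured 12 h after the last dose.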

In the case of `CN(C)CCN(C)[C@H]1COc2ccccc2-c2c(C3CCCCC3)c3ccc(C(=O)O)cc3n2C1` [MK-3281], the pEC50 (Hepatitis C virus [1]) was 8.05, the clearance [2] was 22 mL/min/kg and the AUC [3] was 2.4 µM·h. For the same molecule, the bioavailability [4] was 35%, the pIC50 [5] was 4.23 and the inhibition [6] was “inactive”. It also gave a fraction unbound [7] of 0.074, a bioavailability [8] of 49% and a microsomal CLint [9] of less than 4 µL/min/mg. For the same molecule, the clearance [10] was 7 mL/min/kg, the microsomal CLint [11] was 3 µL/min/mg and the Kp at 6 h [12] was 5. The Cmax [13] was 800 nM, the clearance [14] was 7 mL/min/kg and the concentration at 12 h [15] was 3600 nM. The “fold change (FC)” value (Hepatitis C virus [16]) was 3.13, the Vd [17] was 2.2 L/kg and the Cmax [18] was 500 nM. It also gave a microsomal CLint [19] of 7 µL/min/mg, a microsomal CLint [20] of 7 µL/min/mg and a half-life [21] of 5.7 h. It also gave a microsomal CLint [22] of less than 4 µL/min/mg, a concentration at 12 h [23] of 2600 nM and an AUC [24] of 7.4 µM·h. For the same molecule, the pEC50 (Hepatitis C virus [25]) was 6.96, the pIC50 [26] was 5.08 and the “inhibition (INH)” value (Cytochrome P450 2D6) was “Not Active”. For the same molecule, the “inhibition (INH)” value [27] was “Not Active”, the “fold change (FC)” value (Hepatitis C virus [28]) was -3.94 and the fraction unbound [29] was 0.031. The “inhibition (INH)” value (Cytochrome P450 2C9) was “Not Active”, the fraction unbound [30] was 0.027 and the “fold change (FC)” value (Hepatitis C virus [31]) was 1.4.
